From PubChem BioAssay
Activity calls are given as the source filed them.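 Rule for the calls, unless noted: active = a full or partial loss of lipid-probe fluorescence in the fish gall bladder, intestine or both, judged by eye; inactive = no fluorescence loss, or compound toxic to the fish.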

Columns and labels:
[1] = inhibitors of TNFa-induced NFkB p65 translocation, primary screen, imaging, HUVEC, MLSMR starter and 10KST1 sets (AID 438;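 active = inhibition above 20% together with a positive visual image hit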;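 note: compound added about 3h40 before a 20 min TNFalpha stimulation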;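 for inhibition: signal is the nuclear over cytoplasmic p65 intensity ratio per well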); conditions: HUVEC TNFa-induced p65 nuclear translocation; cell count: measured here: nuclei count (cytotoxicity indicator), at 2.08 µM; inhibition: at 2 µM, stronger effect = higher value, 0% TNFa-plus-vehicle, 100% no-TNFa wells
[2] = inhibitors of E-selectin induction by TNFa, primary screen, imaging, HUVEC, immunofluorescence, MLSMR starter and 10KST1 sets (AID 487;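 active = visually confirmed hit in the image check and inhibition above 20%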;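 for inhibition: signal is fraction of cell area covered by stained E-selectin grains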;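 for nuclei count: 100% = median nuclei count of all wells on the same plate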); conditions: HUVEC TNFalpha-induced E-selectin immunofluorescence imaging, at 2 µM; inhibition: stronger effect = higher value; nuclei count: measured here: cell number, toxicity
[3] = DUSP6 inhibitors restoring Erk phosphorylation by chemical complementation, primary imaging in DUSP6-transfected HeLa (AID 609;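 active = compounds giving at least 50% inhibition in the cell-based MKP-3 phosphatase rescue imaging test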;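 for inhibition: phospho-Erk level distribution per well compared with pooled transfected vehicle control wells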); conditions: HeLa MKP-3 transfected, phospho-Erk imaging KS statistic, at 10 µM, cells stimulated with TPA for 15 min
[4] = target: Dual specificity protein phosphatase 6 (Homo sapiens) (UniProt Q16828); test: as above; conditions: HeLa MKP-3 transfected, phospho-Erk imaging KS statistic; at 10 µM; stronger effect = higher value; cells stimulated with TPA for 15 min
[5] = target: Voltage-gated potassium channel subunit beta-2 (Rattus norvegicus) (UniProt P62483); test: KvBeta enzyme negative modulators, primary screen, biochemical, NADPH fluorescence (AID 622;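 active = fluorescence slope higher than the sample average by over 3 SD, cut at about -0.22 in these data, passing the limit was not always enough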;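 note: slope of raw intensity against log time taken from 70 to 1610 s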); conditions: recombinant KvBeta, 4-cyanobenzaldehyde reduction, at 10 µM, stronger effect = higher value
[6] = target: Voltage-gated potassium channel subunit beta-2 (Rattus norvegicus) (UniProt P62483); test: KvBeta positive modulators, primary screen, biochemical, NADPH fluorescence (AID 623;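 active = NADPH fluorescence slope more negative than the mean of all samples by about 3 SD, 99.7% confidence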;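 note: fluorescence intensity change per second fitted from 20 to 320 s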); conditions: Recombinant KvBeta, NADPH fluorescence decrease slope, 10 min; at 10 µM; stronger effect = lower value
[7] = target: Alpha-2C adrenergic receptor (Homo sapiens) (UniProt P18825); test: modulators of alpha2C/GIRK thallium flux, primary screen, cell-based, HEK293 alpha2C/GIRK1/2 (AID 624;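 active = fluorescence slope after compound addition differing from the mean of all screened samples at 99.7% confidence, in either direction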;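 note: slope of fluorescence ratio to pre-addition baseline per second over 15 to 24 s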); conditions: thallium flux BTC fluorescence, at 10 µM, actives lie on both sides
[8] = inhibitors of larval lipid processing in zebrafish, primary screen, whole organism, PED6 fluorescence, gall bladder and intestine (AID 686); conditions: Zebrafish larvae PED6 lipid processing, fluorescence scoring; screened at 20 µM (by protocol);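 note: larvae 5 to 7 days old with five fish per well; signal comes from phospholipase A2 cleavage of quenched PED6 carried via bile; overnight exposure to compound and PED6 before scoring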
Method in brief: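 system = live zebrafish larvae aged 5-7 days, whole organism | probe or stimulus = ingested quenched lipid PED6 at 100 nM | doses = 20 µM single dose | timing = overnight exposure | detection = fluorescence microscopy with visual scoring of gall bladder and intestine | read-out = visual per-well fluorescence inhibition score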

[9] = inhibitors of Chlamydomonas gravitaxis, primary screen, whole organism, Chlamydomonas reinhardtii, WT vs cilia-less mutant, absorbance, 96-well (AID 463189;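 active = inhibition at or above 50% relative to wild type and mutant plate controls; inactive = inhibition below 50%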;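 note: 0% = wild type cc124 cells in DMSO and 100% = ciliumless bld1 mutant cells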); conditions: OD600 absorbance, 2 days, at 10 µM, stronger effect = higher value
[10] = measured here: cell density z-score
[11] = measured here: nuclear c-Myc green intensity z-score
[12] = measured here: nuclear pErk red intensity z-score, stronger effect = higher value

Chain of Dual specificity protein phosphatase 6 (Homo sapiens) (Q16828 whole entry, looked up): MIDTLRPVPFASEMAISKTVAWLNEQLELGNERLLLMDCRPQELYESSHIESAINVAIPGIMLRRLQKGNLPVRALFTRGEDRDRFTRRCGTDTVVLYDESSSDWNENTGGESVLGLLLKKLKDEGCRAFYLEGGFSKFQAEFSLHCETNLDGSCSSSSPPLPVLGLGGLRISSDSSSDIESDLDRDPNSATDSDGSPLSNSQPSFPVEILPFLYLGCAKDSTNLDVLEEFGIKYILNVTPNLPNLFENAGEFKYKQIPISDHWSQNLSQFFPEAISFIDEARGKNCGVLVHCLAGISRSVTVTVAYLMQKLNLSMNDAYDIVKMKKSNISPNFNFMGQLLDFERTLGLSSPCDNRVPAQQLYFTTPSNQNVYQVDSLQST
Chain of Alpha-2C adrenergic receptor (Homo sapiens) (P18825 whole entry, looked up): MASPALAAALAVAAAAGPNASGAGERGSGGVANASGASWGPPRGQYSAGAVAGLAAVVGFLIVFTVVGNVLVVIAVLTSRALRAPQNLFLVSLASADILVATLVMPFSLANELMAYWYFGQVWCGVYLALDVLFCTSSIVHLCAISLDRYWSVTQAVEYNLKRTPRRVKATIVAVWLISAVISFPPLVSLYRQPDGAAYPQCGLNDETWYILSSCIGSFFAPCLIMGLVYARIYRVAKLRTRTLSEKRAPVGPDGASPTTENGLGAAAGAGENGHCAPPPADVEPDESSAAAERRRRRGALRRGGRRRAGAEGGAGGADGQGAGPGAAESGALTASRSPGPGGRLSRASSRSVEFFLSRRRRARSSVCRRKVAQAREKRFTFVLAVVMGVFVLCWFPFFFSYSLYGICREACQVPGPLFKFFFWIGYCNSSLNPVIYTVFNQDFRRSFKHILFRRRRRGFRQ
Chain of Voltage-gated potassium channel subunit beta-2 (Rattus norvegicus) (P62483 whole entry, looked up): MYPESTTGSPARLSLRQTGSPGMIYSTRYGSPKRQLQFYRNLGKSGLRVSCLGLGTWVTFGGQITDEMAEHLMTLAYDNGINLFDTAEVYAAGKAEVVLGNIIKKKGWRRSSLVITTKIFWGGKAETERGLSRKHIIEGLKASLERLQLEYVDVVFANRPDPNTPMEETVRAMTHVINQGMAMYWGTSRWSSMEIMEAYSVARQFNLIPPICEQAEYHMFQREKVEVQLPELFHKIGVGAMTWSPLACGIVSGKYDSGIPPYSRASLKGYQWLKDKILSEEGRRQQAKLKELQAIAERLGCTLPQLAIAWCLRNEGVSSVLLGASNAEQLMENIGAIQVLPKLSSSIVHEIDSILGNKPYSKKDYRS

Row | Structure (SMILES) | cell count [1] | inhibition [1] | inhibition [2] | nuclei count [2] [%] | z-score [3, 10] | z-score [3, 11] | z-score [3, 12] | inhibition [4] | fluorescence slope [5] | NADPH fluorescence slope [6] | slope [7] | outcome [8] | inhibition [9]
1 | C=CCn1c(=S)[nH]c2ccccc2c1=O | 649 | 1.8% (inactive) | -30.6% (inactive) | 130 | -0.515 | 0.859 | 0.00467 | 5.57% (inactive) | -0.46 (inactive) | -0.000371 (inactive) | 0.00865 (inactive) | inactive | -14.1% (inactive)
2 | C=CCOC(=O)C1=C(C)NC(SCC(=O)N(CC)CC)=C(C#N)C1c1ccco1 (stereo unspecified) | 361 | -9.9% (inactive) | -137% (inactive) | 153 | -0.539 | -0.441 | 0.117 | -5.89% (inactive) | -0.417 (inactive) | -1.8e-05 (inactive) | 0.00442 (inactive) | inactive; toxic | -0.086% (inactive)
3 | CCCOC(=O)CSC1=C(C#N)C(c2ccccc2OC)C(C#N)C(=O)N1 (stereo unspecified) | 496 | -3.9% (inactive) | -60% (inactive) | 136 | -0.969 | 0.676 | 0.273 | -2.07% (inactive) | -0.5 (inactive) | -7.4e-05 (inactive) | 0.00543 (inactive) | inactive | -12.6% (inactive)
4 | COC(=O)c1ccccc1N1C(=O)[C@@H]2C(c3ccc(Br)cc3)=NO[C@@H]2C1=O | 269 | -12.6% (inactive) | 0.3% (inactive) | 89.9 | -0.914 | 2.06 | -1.22 | 1.75% (inactive) | -0.458 (inactive) | -7.9e-05 (inactive) | 0.00516 (inactive) | inactive | -19.6% (inactive)
5 | COc1cc(-c2nn3c(-c4ccccn4)nnc3s2)cc(OC)c1OC | 600 | -13.9% (inactive) | -249% (inactive) | 171 | 1.12 | -1.51 | 0.045 | -2.47% (inactive) | -0.449 (inactive) | -0.000128 (inactive) | 0.00656 (inactive) | inactive | 13.6% (inactive)
6 | CCCc1cc(-n2ccnc2C)n2c(nc3ccccc32)c1C#N | 536 | -42.1% (inactive) | -109% (inactive) | 153 | -0.822 | -0.981 | 0.35 | -15% (inactive) | -0.415 (inactive) | -3.2e-05 (inactive) | 0.00567 (inactive) | inactive | 4.33% (inactive)
7 | CCOC(=O)c1c(C)cccc1OCC(N)=O | 638 | -2.3% (inactive) | 13.5% (inactive) | 175 | -0.228 | -0.623 | 1.22 | -0.159% (inactive) | -0.487 (inactive) | -0.000164 (inactive) | 0.0049 (inactive) | inactive | -5.84% (inactive)
8 | CCCCC1(C(=O)OCC)CC(CN2CCOCC2)OC1=O (stereo unspecified) | 448 | -21.5% (inactive) | -182% (inactive) | 167 | -1.27 | -1.52 | 2.46 | -8.95% (inactive) | -0.314 (inactive) | 1.1e-05 (inactive) | 0.00504 (inactive) | inactive | 3.54% (inactive)
9 | CNC(=O)c1ncnnc1N(C)C(=O)NCc1ccccc1 | 506 | -21% (inactive) | -54.6% (inactive) | 134 | 0.229 | 0.0819 | -1.12 | -9.66% (inactive) | -0.531 (inactive) | -2.3e-05 (inactive) | 0.00729 (inactive) | inactive | 9.13% (inactive)
10 | COc1ccc(/C=N/n2cncn2)cc1CSc1ccccn1 | 302 | -17.2% (inactive) | -137% (inactive) | 114 | -0.741 | 0.803 | -0.342 | -2.29% (inactive) | -0.32 (inactive) | 9e-06 (inactive) | 0.00478 (inactive) | inactive | 27% (inactive)
11 | CCCCNc1nc2c(c(=O)n(C)c(=O)n2C)n1Cc1cccc(OC)c1 | 452 | -7.7% (inactive) | -133% (inactive) | 175 | 0.299 | -0.341 | -1.15 | -5.62% (inactive) | -0.378 (inactive) | -1.6e-05 (inactive) | 0.00373 (inactive) | active; weak signal in gallbladder and intestine | 1.32% (inactive)
12 | CC(C)(C)C1=Nn2c(nnc2-c2ccco2)SC1 | 663 | -3.7% (inactive) | -70.4% (inactive) | 165 | -0.164 | 0.534 | -0.139 | -6.06% (inactive) | -0.423 (inactive) | -0.000133 (inactive) | 0.00705 (inactive) | inactive | -3.69% (inactive)
13 | COc1cccc(OCCN2CCN(c3ncnc4c3cnn4-c3ccccc3)CC2)c1 | 555 | -23.4% (inactive) | -98.5% (inactive) | 166 | 0.225 | -1.36 | 0.0914 | -11.5% (inactive) | -0.519 (inactive) | -3.9e-05 (inactive) | 0.00443 (inactive) | inactive | 48.3% (inactive)
14 | CC(=O)C1=C(O)C(=O)N(c2cccc(C(=O)O)c2)C1c1ccc(F)cc1 (stereo unspecified) | 580 | -13% (inactive) | -65.7% (inactive) | 160 | -0.487 | -0.742 | 1.35 | -6.06% (inactive) | -0.509 (inactive) | -3.9e-05 (inactive) | 0.00665 (inactive) | inactive | -5.48% (inactive)
15 | COc1cccc(-c2nc(NCc3ccco3)c3ccccc3n2)c1O | 550 | 3% (inactive) | -7.1% (inactive) | 113 | 0.234 | 1.11 | 1.04 | -10.5% (inactive) | -0.282 (inactive) | -1.4e-05 (inactive) | 0.00506 (inactive) | inactive | 14.5% (inactive)
16 | c1ccc(-c2nnc3sc(Cc4cccs4)nn23)cc1 | 602 | -16% (inactive) | -149% (inactive) | 174 | 0.71 | -1.88 | -0.974 | 11.9% (inactive) | -0.467 (inactive) | -0.000133 (inactive) | 0.00581 (inactive) | active; no signal in gallbladder only | 21.4% (inactive)
17 | COc1cc(C)nc(Oc2ccc(=O)n(C)n2)n1 | 616 | -10.3% (inactive) | 13.1% (inactive) | 188 | 0.099 | -0.292 | 0.697 | -8.95% (inactive) | -0.38 (inactive) | -2.2e-05 (inactive) | 0.00541 (inactive) | inactive | 3.29% (inactive)
18 | CCOC(=O)C1=C(CSc2nc(-c3ccncc3)ccc2C#N)OC(N)=C(C#N)C1c1cccnc1 (stereo unspecified) | 701 | -10.4% (inactive) | 45.7% (inactive) | 173 | -0.622 | 0.296 | 2 | -8.95% (inactive) | -0.283 (inactive) | -5.8e-05 (inactive) | 0.00429 (inactive) | inactive | -5.64% (inactive)
19 | CCOC(=O)CC1=NC(=O)CS1 | 636 | -20.6% (inactive) | -40.7% (inactive) | 179 | -0.153 | -1.04 | 1.51 | -5.62% (inactive) | -0.455 (inactive) | -5.7e-05 (inactive) | 0.00579 (inactive) | inactive | 11.6% (inactive)
20 | CC(=O)NC1(C(F)(F)F)C(=O)Nc2c1c(=O)n(C)c(=O)n2C (stereo unspecified) | 480 | -4.5% (inactive) | -139% (inactive) | 144 | 0.582 | -0.0109 | -0.0908 | 1.6e-07% (inactive) | -0.529 (inactive) | -4.1e-05 (inactive) | 0.00477 (inactive) | inactive | 2.3% (inactive)
21 | COc1ccc(C2=Nn3c(nnc3-c3ccccn3)SC2)cc1OC | 593 | -10% (inactive) | 60% (inactive) | 100 | 1.34 | 0.0492 | -0.154 | -16.8% (inactive) | -0.476 (inactive) | -0.000137 (inactive) | 0.00709 (inactive) | inactive | 9.28% (inactive)
22 | Cc1cc(C)c2nc(SCCC#N)nc(C)c2c1 | 635 | -4.4% (inactive) | 9.3% (inactive) | 157 | 0.288 | -0.415 | 1 | -2.91% (inactive) | -0.508 (inactive) | -6.6e-05 (inactive) | 0.00476 (inactive) | inactive | 4.11% (inactive)
23 | CCC(=O)OC1=C2C(=Nc3c(c(=O)n(C)c(=O)n3C)C2c2ccccc2)c2ccccc21 (stereo unspecified) | 509 | -2.9% (inactive) | -57.1% (inactive) | 75.2 | -0.341 | 0.242 | 0.679 | 1.9e-07% (inactive) | -0.505 (inactive) | -5.2e-05 (inactive) | 0.00546 (inactive) | inactive | 15.5% (inactive)
24 | Nc1nonc1-c1noc(-c2ccccc2)n1 | 480 | -3.5% (inactive) | -26.8% (inactive) | 122 | 0.154 | 1.08 | -0.0551 | 13.2% (inactive) | -0.516 (inactive) | -3.2e-05 (inactive) | 0.00533 (inactive) | inactive | 33.2% (inactive)
25 | CC(C)Cn1cnc2c(c1=O)c1nc3ccccc3nc1n2Cc1ccc2c(c1)OCO2 | 361 | -3.7% (inactive) | -15.2% (inactive) | 149 | 0.279 | -0.729 | -0.248 | 9.42% (inactive) | -0.393 (inactive) | -0.000121 (inactive) | 0.00801 (inactive) | inactive | 1.23% (inactive)
26 | CCCNC(=O)N(C)c1nncnc1C(=O)NC | 503 | -20.4% (inactive) | -13.3% (inactive) | 99.4 | 1.47 | 0.478 | -1.19 | 4.72% (inactive) | -0.517 (inactive) | 1.1e-05 (inactive) | 0.00825 (inactive) | inactive | -3.95% (inactive)
27 | COc1ccc2[nH]c(C)c(C(=O)CN3CCc4cc(OC)c(OC)cc4C3)c2c1 | 520 | 3.2% (inactive) | 7.5% (inactive) | 117 | -1.28 | 1.53 | -1.2 | -8.76% (inactive) | -0.205 (inactive) | -2e-05 (inactive) | 0.00464 (inactive) | inactive | 22.2% (inactive)
